# Data published in ChEMBL document CHEMBL4422701, “Jatrophane Diterpenoids from Euphorbia glomerulans” (J Nat Prod, 2019).
# Columns and labels:
# MCF7 = test: Cytotoxicity in human MCF7 cells assessed as reduction in cell viability incubated for 48 hrs by MTT assay; type: cell-based; settings: MCF7, 48 h
# How it was run: (§1)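 Cells grown in RPMI-1640 with 10% heat-inactivated FBS at 37 °C, 5% CO2. Compounds were dissolved in DMSO and given as serial dilutions to cells seeded at 5 × 10^3 per well in log phase, for 48 h. MTT (5 mg/mL) was then added for 4 h, formazan dissolved in DMSO, and absorbance read at 570 nm.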
# NCI/ADR-RES = test: Cytotoxicity in doxorubicin-resistant human MCF7/ADR cells assessed as reduction in cell viability incubated for 48 hrs by MTT assay; type: cell-based; how it was run: as §1
SMILES,IC50 (MCF7) [µM],IC50 (NCI/ADR-RES) [µM]
C=C1[C@H](O)[C@H]2[C@@H](OC(=O)c3ccccc3)[C@](C)(OC(C)=O)C[C@]2(O)[C@H](OC(C)=O)[C@@H](C)/C=C/C(C)(C)C(=O)[C@H](OC(C)=O)[C@H]1OC(C)=O,> 100,> 100
C=C1[C@H](O)[C@H]2[C@@H](OC(=O)c3ccccc3)[C@](C)(O)C[C@]2(O)[C@H](OC(C)=O)[C@@H](C)/C=C/C(C)(C)C(=O)[C@H](OC(C)=O)[C@H]1OC(=O)c1ccccc1,> 100,> 100
C=C1[C@H](OC(C)=O)[C@H]2[C@@H](OC(=O)c3ccccc3)[C@](C)(O)C[C@]2(O)C(=O)[C@@H](C)/C=C/C(C)(C)C(=O)[C@H](OC(=O)C(C)C)[C@H]1OC(C)=O,> 100,> 100
C=C1[C@H](OC(C)=O)CC(=O)C(C)(C)/C=C/[C@H](C)C(=O)[C@@]2(OC(C)=O)C[C@H](C)[C@H](OC(=O)c3ccccc3)[C@@H]2[C@H]1OC(C)=O,51.1,39.3
C=C1[C@H](OC(C)=O)CC(=O)C(C)(C)/C=C/[C@H](C)C(=O)[C@@]2(OC(C)=O)C[C@H](C)[C@H](OC(C)=O)[C@@H]2[C@H]1OC(=O)c1ccccc1,> 100,> 100
C=C1[C@H](OC(C)=O)[C@H]2[C@@H](OC(=O)c3ccccc3)[C@](C)(OC(C)=O)C[C@]2(O)C(=O)[C@@H](C)/C=C/C(C)(C)C(=O)[C@H](OC(C)=O)[C@H]1OC(=O)C(C)C,> 100,> 100
C=C1[C@H](OC(C)=O)[C@H]2[C@@H](OC(=O)c3ccccc3)[C@@H](C)C[C@]2(OC(C)=O)C(=O)[C@@H](C)/C=C/C(C)(C)C(=O)[C@H](O)[C@H]1OC(C)=O,> 100,> 100
C=C1[C@H](OC(C)=O)[C@H]2[C@@H](OC(=O)c3ccccc3)[C@@H](C)C[C@]2(OC(C)=O)C(=O)[C@@H](C)/C=C/C(C)(C)C(=O)[C@H](OC(C)=O)[C@H]1OC(C)=O,> 100,> 100
C=C1[C@H](OC(=O)c2ccccc2)[C@H]2[C@@H](OC(C)=O)[C@@H](C)C[C@]2(OC(C)=O)C(=O)[C@@H](C)/C=C/C(C)(C)C(=O)[C@H](O)[C@H]1OC(C)=O,> 100,> 100
C=C1[C@H](OC(=O)c2ccccc2)[C@H]2[C@@H](OC(C)=O)[C@@H](C)C[C@]2(OC(C)=O)C(=O)[C@@H](C)/C=C/C(C)(C)C(=O)[C@H](OC(=O)c2ccccc2)[C@H]1OC(C)=O,> 100,> 100
C=C1[C@H](OC(=O)c2ccccc2)[C@@H](OC(C)=O)[C@@H](OC(C)=O)C(C)(C)/C=C/[C@H](C)C(=O)[C@@]2(OC(C)=O)C[C@H](C)[C@H](OC(=O)c3ccccc3)[C@@H]2[C@H]1OC(C)=O,> 100,> 100
C=C1[C@H](OC(C)=O)[C@H]2[C@@H](OC(=O)c3ccccc3)[C@@H](C)C[C@]2(OC(C)=O)C(=O)[C@@H](C)/C=C/C(C)(C)C(=O)[C@H](O)[C@H]1OC(=O)c1ccccc1,> 100,> 100
C=C1[C@H](OC(C)=O)[C@H]2[C@@H](OC(=O)c3ccccc3)[C@](C)(O)C[C@]2(O)C(=O)[C@@H](C)/C=C/C(C)(C)C(=O)[C@H](OC(C)=O)[C@H]1OC(=O)c1ccccc1,> 100,> 100
C=C1[C@H](OC(C)=O)[C@H]2[C@@H](OC(=O)c3ccccc3)[C@](C)(OC(C)=O)C[C@]2(O)C(=O)[C@@H](C)/C=C/C(C)(C)C(=O)[C@H](OC(=O)C(C)C)[C@H]1OC(C)=O,50.2,> 100
C=C1[C@H](OC(C)=O)[C@H]2[C@@H](OC(=O)c3ccccc3)[C@@H](C)C[C@]2(O)C(=O)[C@@H](C)/C=C/C(C)(C)C(=O)[C@H](O)[C@H]1OC(C)=O,> 100,> 100
C=C1[C@H](OC(C)=O)[C@H]2[C@@H](OC(=O)c3ccccc3)[C@@H](C)C[C@]2(OC(C)=O)C(=O)[C@@H](C)/C=C/C(C)(C)C(=O)[C@H](OC(C)=O)[C@H]1OC(=O)c1ccccc1,> 100,> 100
C=C1[C@H](OC(C)=O)[C@H]2[C@@H](OC(=O)CC(C)=O)[C@@H](C)C[C@]2(O)C(=O)[C@@H](C)/C=C/C(C)(C)C(=O)[C@H](OC(C)=O)[C@H]1OC(=O)c1ccccc1,> 100,> 100
COc1cccc2c1C(=O)c1c(O)c3c(c(O)c1C2=O)C[C@@](O)(C(=O)CO)C[C@@H]3O[C@H]1C[C@H](N)[C@H](O)[C@H](C)O1 [DOXORUBICIN],–,64.8
